In the library only some 8.4% were active in any assay of this set; here they are far more common.
PostGolgi yeast: growth inhibition of a yeast mutant, post-Golgi transport screen. post-Golgi transport phenotypic cell assay. inhibition, % at 10 µM. 98,000 compounds, 0.9% hits;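 note: yeast cells grown in 1536-well plates; yeast grown about 18 h at 30C before absorbance read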
Cav3 T inh: blocks human Cav3.2 T-type calcium channel. O95180. Cav3.2-expressing cells, Fluo-4 calcium fluorescence FDSS; active compounds read low. B-score at 10 µM. 100,000 compounds, 4% hits. AID 449739;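 active = single-dose well whose peak fluorescence ratio is a statistical outlier from its plate by either plate-standardised score or position-corrected B-score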
tolC growth inh: growth inhibitors of E. coli BW25113 tolC mutant | OD615 | growth inhibition, % at 10 µM (by protocol) | 65,000 compounds, 2.2% hits | AID 573;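 active = growth inhibition at or above a cutoff equal to the mean over every tested compound plus 3 SD, cut at about 60% in these data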;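 note: growth measured after 20 h incubation at 37 °C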
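Assay system: tolC-deleted E. coli BW25113. Medium: kanamycin-containing LB broth (50 µg/mL). Dosing: 10 µM final, single dose. Timing: bacterial growth with compound for 20 h at 37 °C. Detection: A615 absorbance measurement. Read-out basis: growth inhibition in percent.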
PostGolgi ctrl: yeast control strain growth, post-Golgi counter-screen; inhibition, % at 10 µM; 98,000 compounds, 5% hits; efflux-deficient yeast background strain, growth absorbance A615, 16 h
E coli WT exp: blocks growth of wild type E. coli BW25113; OD600 absorbance; growth inhibition, % at 100 µM; 98,000 compounds, 0.15% hits; AID 710;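 active = growth inhibition above about 50% at one test dose, limit read from the data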;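 note: growth measured after 20 h incubation at 37 °C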
* = called active by the depositor; . = not tested or not shown. Cut-off read from the data, not from the text of the source, unless noted: active = inhibition above about 30%; inactive = the rest.

SMILES	PostGolgi yeast	Cav3 T inh	tolC growth inh	PostGolgi ctrl	E coli WT exp
O=C(Cc1ccccc1)NC(Nc1ccccc1)C(Cl)(Cl)Cl (stereo not drawn)	15	-4.2*	.	-8	9
CCOC(=O)C1C(=O)NC(c2ccccc2)=NC1c1ccc(Cl)cc1 (stereo not drawn)	-3	.	.	14	-1
COCCn1c(SCC(=O)Nc2cc(C)cc(C)c2)nnc1C(C)C	-4	0.043	-6	30*	-2
O=C(CSc1nnc(-c2ccco2)n1Cc1ccco1)NCc1cccs1	2	0.66	-3	11	1
O=C(c1ccco1)N1CCN(C(=O)c2ccc(COc3ccc4c(c3)CCC4)o2)CC1	5	-3.5	.	10	-5
Cc1cccc(C)c1OCC(=O)Nc1cccc(NC(=O)c2ccco2)c1	7	-4.8*	38	23	-14
Cc1nc(-c2ccccc2)sc1C1(C)CC(c2c(Cl)cccc2Cl)=NO1 (stereo not drawn)	.	-0.51	.	.	.
c1ccc(-c2cc(-c3nn4c(-c5ccco5)nnc4s3)c3ccccc3n2)cc1	-4	-0.76	-6	38*	-11
COC(=O)C1=C(C)NC(=O)/C1=C\c1cc(C)n(-c2ccccc2C)c1C	10	0.52	.	32*	5
CCOc1ccc2nc(NC(=O)C(NS(=O)(=O)c3cccs3)C(C)C)sc2c1 (stereo not drawn)	-7	-0.66	23	6	-9
CC(C)(C)OC(=O)N[C@@H](CCCCNC(=O)OCc1ccccc1)c1nnc([C@H](CCCCNC(=O)OCc2ccccc2)NC(=O)OC(C)(C)C)o1	.	-2.8*	.	.	.
CCOC(=O)C1C(=O)NC(SCC(N)=O)=C(C#N)C1c1ccccc1OCC (stereo not drawn)	7	-0.022	-25	12	5
CN1CCc2nc3sc(C(=O)C45CC6CC(CC(C6)C4)C5)c(N)c3cc2C1	100*	.	.	95*	5
Cc1cccc(OCC(=O)NC(C)C(=O)N/N=C/c2c(OCc3ccccc3)ccc3ccccc23)c1 (stereo not drawn)	6	-6.8*	.	12	-9
CCn1c(SCC(=O)N2CCCC2)nnc1-c1ccc(S(=O)(=O)N2CCCCCC2)cc1	-3	3.3	0	-1	7
Cc1ccc(S(=O)(=O)/C(C#N)=C/c2c[nH]c3ccccc23)cc1	0	0.26	.	68*	-4
O=P(O)(CCc1ccncc1)CN1CCCCC1	-4	-0.0038	-10	-8	0
Cc1ccc(-c2nnn(CC(=O)N(c3ccc(F)cc3)C(C(=O)NC3CCCC3)c3ccco3)n2)o1 (stereo not drawn)	1	0.04	-14	-4	-3
CCC(=C(c1ccc(OC)cc1)c1ccc(OC)cc1)c1cn(CC(O)CN2CCN(C)CC2)c2ccccc12 (stereo not drawn)	28	.	.	91*	1
Cc1ccc(C(C(=O)NC2CCCCC2)N(Cc2ccco2)C(=O)Cc2c[nH]c3ccccc23)o1 (stereo not drawn)	10	-10*	.	29	-12
O=C(C1=C[C@H](C2CCCCC2)C[C@H](OCCCCO)O1)N1CCN(Cc2ccccc2)CC1	.	-0.0015	.	.	.
CCOC(=O)Cn1c(=NC(=O)CSC(C)=O)sc2cc(F)ccc21	-7	-7.5*	.	2	-1
CCOC(=O)Cn1c(S(=O)(=O)Cc2ccccc2)nc2ccccc21	1	0.82	-1	8	3
CCc1c(C)c2c(C)nn(-c3ccccc3)c2[nH]c1=O	2	-1.2	2	-5	-3
COc1cccc(CN2C(=O)[C@@H]3Cc4c([nH]c5ccccc45)C(C)(C)N3C2=O)c1	.	-2.3	.	.	.
SMILES	PostGolgi yeast	Cav3 T inh	tolC growth inh	PostGolgi ctrl	E coli WT exp
Cc1ccc(OCCn2cc(C(=S)N3CCCC3)c3ccccc32)cc1C	-6	-3.6	.	31*	-16
N#Cc1nc(COc2ccccc2)oc1N1CCN(c2cccc(Cl)c2)CC1	0	-2.4	41	2	-20
CCOC(=O)c1ccc(NC(=O)CN2CCc3ccccc3C2)cc1	-1	-5.2*	39	9	-1
Cc1ccc(S(=O)(=O)c2c(C)nn(C(C)(C)C)c2OC(=O)c2ccc(Br)o2)cc1	50*	.	2	17	-10
CCCCn1c(=NC(=O)c2cccnc2)c(C(=O)OCC)cc2c(=O)n3ccccc3nc21	-2	1.5	3	30	-9
CCCN1C2=NCCCN2c2ccccc21	6	-1.7	.	38*	-2
CN(C)S(=O)(=O)c1ccc(NC(=O)c2ccc(Br)o2)cc1	-5	0.026	.	-7	2
O=C(CN1C(=O)c2ccccc2C1=O)OC(C(=O)c1ccc(Cl)cc1)c1ccccc1 (stereo not drawn)	6	-2.7	.	0	-6
CCOC(=O)c1c(NC(=O)CN2CCCCC2)sc2c1CCC(C=O)=C2Cl	40*	0.016	.	8	-13
CC1CCC2C(C1)c1sc(=O)[nH]c1SC2(C)C (stereo not drawn)	5	-2	63*	66*	14
CCOC(=O)Cn1c(S(=O)(=O)Cc2ccc(Cl)cc2)nc(-c2ccccc2)c1-c1ccccc1	15	-5.6*	.	27	1
CCCC1=C(C(=O)OCC)C(c2c(C)nn(-c3ccccc3)c2Cl)C(C#N)=C(N)O1 (stereo not drawn)	-4	-5*	.	23	8
CCn1c2ccccc2c2cc(NC(=O)c3ccco3)ccc21	6	-1.1	87*	19	-6
CC[C@@H](C)[C@H](NC(=O)OC(C)(C)C)c1nnc(S(=O)(=O)Cc2cc(C)ccc2C)o1	5	-0.67	2	41*	13
CC(C)c1ccc(OCc2nc(-c3ccccn3)no2)c(Br)c1	2	-2.8	96*	38*	1
Cc1ccc(CSc2nnc(-c3cccnc3)o2)cc1	16	-0.19	.	2	7
Cn1nc(C(F)(F)F)c(/C=N/OC(=O)c2ccccc2Cl)c1SCc1ccccc1Cl	-4	-6.6*	.	7	-3
Cc1ccc2nc(CSc3nnc(Cc4cccs4)n3C3CCCCC3)cc(=O)n2c1	-2	1.5	9	39*	5
O=C(Nc1ccc(CN2CCCCC2)cc1)c1ccc2c(c1)OCO2	-2	-0.11	-12	-4	-1
CCOC(=O)Cn1nnc2c(sc3nc4c(c(-c5ccccc5)c32)CCC4)c1=O	2	-0.13	.	32*	-3
CCc1cc(C(c2ccc(F)cc2)N2CCOCC2)c(NC(=O)c2ccccc2)s1 (stereo not drawn)	32*	-1	.	11	11
CCCCN(N=Nc1nonc1OC)c1nonc1OC	7	-3.6	.	5	3
c1ccc(-c2csc(N3CCN(c4ccccn4)CC3)n2)cc1	-3	-0.57	88*	41*	-16
CCn1cc(C(=O)NCc2ccco2)c(=O)c2cc(S(=O)(=O)N3CCCCCC3)ccc21	1	-2.2	23	15	-6
CCC(=O)Nc1ccc(S(=O)(=O)Nc2ncccn2)cc1	2	0.4	.	31*	4
SMILES	PostGolgi yeast	Cav3 T inh	tolC growth inh	PostGolgi ctrl	E coli WT exp
CCC(Sc1nc(=O)cc(N)n1-c1ccccc1)C(=O)Nc1ccc(Cl)cn1 (stereo not drawn)	.	.	5	.	.
Cc1ccc(CSc2nc3c(c(SCC(=O)O)n2)CCCC3)cc1	17	-1.9	.	9	-2
O=C(Cc1ccc(Br)cc1)N1CCN(c2ccccc2)CC1	7	-3.2	22	0	4
Cc1nnc(SC(=O)N2c3ccccc3Sc3ccccc32)s1	13	-0.62	69*	75*	-10
O=C(c1ccccc1OCc1ccccc1Br)N1CCN(c2ncccn2)CC1	17	.	11	19	-9
Oc1c(I)cc(Cl)c2cccnc12	.	.	13	.	.
CCCn1c(SCC(=O)c2ccc(OC)c(OC)c2)nc2c1c(=O)n(C)c(=O)n2C	.	-0.99	.	.	.
Cc1nc(NCc2ccc3c(c2)OCO3)c2oc3ccccc3c2n1	-1	-1.5	25	24	-7

Screening results as filed in PubChem.
